Assay results reported in ChEMBL document CHEMBL4184319, “Fluorescent-Labeled Selective Adenosine A2B Receptor Antagonist Enables Competition Binding Assay by Flow Cytometry” (J Med Chem, 2018).
Active and inactive are the calls of the source. The rule behind the calls is not given here.

Legend:
Adenosine receptor A1 = target: T1, Adenosine receptor A1 (Homo sapiens, UniProt P30542); experiment: Displacement of [3H]CCPA from recombinant human adenosine A1 receptor expressed in CHO cell membranes after 90 mins by liquid scintillation counting method
T1 sequence (P30542 whole entry): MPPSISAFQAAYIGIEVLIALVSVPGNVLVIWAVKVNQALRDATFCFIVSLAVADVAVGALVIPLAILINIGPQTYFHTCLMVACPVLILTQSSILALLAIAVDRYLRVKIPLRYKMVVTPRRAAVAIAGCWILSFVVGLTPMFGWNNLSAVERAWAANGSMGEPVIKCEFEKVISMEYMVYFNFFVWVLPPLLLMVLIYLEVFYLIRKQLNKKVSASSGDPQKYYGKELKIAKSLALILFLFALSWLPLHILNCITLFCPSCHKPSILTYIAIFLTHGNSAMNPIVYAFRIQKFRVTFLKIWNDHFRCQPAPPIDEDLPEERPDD
Procedure, shortened: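 [³H]CCPA (1 nM) used with rat brain cortical or human A1-CHO membranes, 90 min at rt. Membranes pre-incubated 10-15 min with ADA 0.12 IU/mL. Nonspecific binding defined with 10 µM CADO. Compounds dissolved in DMSO, 2.5 % final. Filtration on GF/B filters with ice-cold Tris-HCl washes, then scintillation counting. Curves used 6-7 concentrations spanning 3 log units. At least three experiments, in duplicate (human) or triplicate (rat).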

Adenosine receptor A2b [1] = target: T2, Adenosine receptor A2b (Rattus norvegicus, UniProt P29276); experiment: Displacement of [3H]PSB-603 from recombinant rat adenosine A2B receptor expressed in CHO cell membranes after 75 mins by liquid scintillation counting method
T2 sequence (P29276 whole entry): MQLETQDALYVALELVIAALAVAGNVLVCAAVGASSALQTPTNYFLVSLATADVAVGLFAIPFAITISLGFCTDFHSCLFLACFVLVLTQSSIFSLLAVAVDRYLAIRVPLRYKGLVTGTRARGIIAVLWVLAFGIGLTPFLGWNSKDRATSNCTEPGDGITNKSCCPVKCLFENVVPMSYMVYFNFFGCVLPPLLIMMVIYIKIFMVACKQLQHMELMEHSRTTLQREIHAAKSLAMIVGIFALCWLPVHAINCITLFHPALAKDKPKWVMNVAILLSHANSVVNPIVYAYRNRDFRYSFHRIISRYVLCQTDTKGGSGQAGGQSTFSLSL
Procedure, shortened: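 Membranes pre-incubated 10-15 min with ADA 0.12 IU/mL. DMSO 2.5 % final. Filtration on GF/B with ice-cold 50 mM Tris-HCl pH 7.4 containing 0.1 % BSA, then scintillation counting. Curves used 6-7 concentrations over 3 log units. At least three experiments.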

Adenosine receptor A3 = target: T3, Adenosine receptor A3 (Homo sapiens, UniProt P0DMS8); experiment: Displacement of [3H]PSB-11 from recombinant human adenosine A3 receptor expressed in CHO cell membranes after 45 mins by liquid scintillation counting method
T3 sequence (P0DMS8 whole entry): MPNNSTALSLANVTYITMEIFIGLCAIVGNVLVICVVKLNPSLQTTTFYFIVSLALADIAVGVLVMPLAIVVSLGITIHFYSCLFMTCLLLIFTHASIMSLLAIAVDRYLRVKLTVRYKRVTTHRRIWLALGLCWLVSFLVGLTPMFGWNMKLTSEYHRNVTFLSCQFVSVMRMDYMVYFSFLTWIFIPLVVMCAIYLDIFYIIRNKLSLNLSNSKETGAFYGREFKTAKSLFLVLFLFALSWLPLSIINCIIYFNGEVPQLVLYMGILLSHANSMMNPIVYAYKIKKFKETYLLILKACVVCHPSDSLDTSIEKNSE
Procedure, shortened: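 Human A3-CHO membranes incubated with [³H]PSB-11 (1 nM) for 45 min at rt, after 10-15 min pre-incubation with ADA 0.12 IU/mL. Nonspecific binding defined with 100 µM R-PIA. DMSO 2.5 % final. GF/B filtration, then scintillation counting. Curves used 6-7 concentrations over 3 log units. At least three experiments in duplicate.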

[2] = Selectivity ratio of Ki for adenosine A2A receptor in rat brain striatal membranes to Ki for recombinant human adenosine A2B receptor expressed in CHO cell membranes; format: cell-based
[3] = Selectivity ratio of Ki for recombinant human adenosine A2A receptor expressed in HEK cell membranes to Ki for recombinant mouse adenosine A2B receptor expressed in CHO cell membranes; format: cell-based
Homo sapiens [4] = organism: Homo sapiens; experiment: Selectivity ratio of Ki for recombinant human adenosine A3 receptor expressed in CHO cell membranes to Ki for recombinant human adenosine A2B receptor expressed in CHO cell membranes; format: cell-based
Homo sapiens [5] = organism: Homo sapiens; experiment: Selectivity ratio of Ki for recombinant human adenosine A1 receptor expressed in CHO cell membranes to Ki for recombinant human adenosine A2B receptor expressed in CHO cell membranes; format: cell-based
[6] = Selectivity ratio of Ki for recombinant human adenosine A1 receptor expressed in CHO cell membranes to Ki for recombinant mouse adenosine A2B receptor expressed in CHO cell membranes; format: cell-based
[7] = Selectivity ratio of Ki for recombinant human adenosine A1 receptor expressed in CHO cell membranes to Ki for recombinant rat adenosine A2B receptor expressed in CHO cell membranes; format: cell-based
[8] = Selectivity ratio of Ki for recombinant human adenosine A3 receptor expressed in CHO cell membranes to Ki for recombinant rat adenosine A2B receptor expressed in CHO cell membranes; format: cell-based
Adenosine receptor A2b [9] = target: T4, Adenosine receptor A2b (Homo sapiens, UniProt P29275); experiment: Antagonist activity at recombinant human adenosine A2B receptor expressed in CHO cell membranes assessed as inhibition of NECA-induced cAMP accumulation preincubated for 1 hr followed by NECA induction measured after 5 mins in presence of [3H]cAMP and bovine cAMP-binding protein by liquid scintillation counting method; format: functional
T4 sequence (P29275 whole entry): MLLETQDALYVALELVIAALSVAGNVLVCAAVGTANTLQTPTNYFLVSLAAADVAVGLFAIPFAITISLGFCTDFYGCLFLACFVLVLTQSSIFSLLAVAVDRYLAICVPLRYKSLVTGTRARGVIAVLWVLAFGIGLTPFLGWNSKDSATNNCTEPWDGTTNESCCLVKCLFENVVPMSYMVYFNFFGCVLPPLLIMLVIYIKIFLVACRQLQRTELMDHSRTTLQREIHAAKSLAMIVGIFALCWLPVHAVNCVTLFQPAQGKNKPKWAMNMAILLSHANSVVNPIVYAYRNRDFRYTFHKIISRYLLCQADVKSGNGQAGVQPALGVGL
Procedure, shortened: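 CHO cells stably expressing human A2BAR, pre-incubated with antagonist dilutions for 1 h at 37°C, then stimulated with NECA (10 µM final) for 5 min at 37°C. Reaction stopped with hot (90 °C) lysis solution (4 mM EDTA, 0.01 % Triton X100). cAMP quantified by radioactive competition with [³H]cAMP and bovine adrenal cAMP-binding protein. Response expressed as % of NECA response without antagonist. Means ± SEM, three independent experiments in duplicate.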

[10] = target: T5, Adenosine receptor A2b (Homo sapiens) (UniProt P29275); experiment: Binding affinity to recombinant human adenosine A2B receptor expressed in CHO cell membranes at 100 nM after 15 mins in presence of PSB-603 by confocal microscopic method; format: cell-based
T5 sequence (whole entry): T4 sequence (P29275 whole entry)
Procedure, shortened: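 Live CHO cells stably expressing human A2BAR (or wild-type CHO as control) grown on chambered coverslips to about 80 % confluency. Incubated with fluorescent ligand (100 nM) for 15 min at 37°C, alone or after 30 min pre-incubation with PSB-603 (100 nM) or DPCPX (1 µM). Confocal laser scanning imaging with identical settings across conditions. Three similar experiments.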

`CCCn1c(=O)[nH]c2nc(-c3ccc(OCC(=O)NCCC4=C5C(C)=CC(C)=[N+]5[B-](F)(F)n5c(C)cc(C)c54)cc3)[nH]c2c1=O` showed a Ki (Adenosine receptor A1) of no less than 10 µM, a Ki (Adenosine receptor A2b [1]) of 0.00018 µM and a Ki (Adenosine receptor A3) greater than 10 µM. It also gave a Ratio Ki [2] greater than 150, a Ratio Ki [3] greater than 1000 and a Ratio Ki (Homo sapiens [4]) greater than 1000. The Ratio Ki (Homo sapiens [5]) was greater than 1000, the Ratio Ki [6] was greater than 1000 and the Ratio Ki [7] was greater than 1000. The Ratio Ki [8] was greater than 1000, the IC50 (Adenosine receptor A2b [9]) was 0.262 µM and the Activity [10] was “inactive”.
